Source: ChEMBL document CHEMBL1629563, “Pharmacokinetic and safety evaluation of BILR 355, a second-generation nonnucleoside reverse transcriptase inhibitor, in healthy volunteers” (Antimicrob Agents Chemother, 2008)

Key:
Homo sapiens [1] = assay: Toxicity in healthy human assessed as occurrence of increase in alanine aminotransferase level at 12.5 mg, po administered as single dose relative to control; assay type: organism-based; conditions: in vivo
[2] = Mean residence time in healthy human at 12.5 mg, po administered as single dose coadministered with 100 mg of ritonavir; assay type: ADME, organism-based; conditions: in vivo
[3] = Mean residence time in healthy human at 62.5 mg, po administered as single dose coadministered with 100 mg of ritonavir; assay type: ADME, organism-based; conditions: in vivo
[4] = Mean residence time in healthy human at 75 mg, po administered as single dose coadministered with 100 mg of ritonavir; assay type: ADME, organism-based; conditions: in vivo
[5] = Apparent volume of distribution in terminal phase in healthy human at 25 mg, po administered as single dose coadministered with 100 mg of ritonavir; assay type: ADME, organism-based; conditions: in vivo, read-out: Vz/F
Outline: (§1)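 Healthy male volunteers, fasted overnight, got one oral dose of BILR 355 in PEG solution with 200 ml water. Ritonavir 100 mg was given 10 h before and again with the dose. Plasma was sampled (EDTA) from predose to 144 h and assayed by validated LC-MS/MS. Cmax and Vz/F came from noncompartmental analysis. Vss/F = CL/F·(MRTp.o. − 1/Ka), with Ka from compartmental modelling.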

[6] = Apparent volume of distribution at steady state in healthy human at 75 mg, po administered as single dose coadministered with 100 mg of ritonavir; assay type: ADME, organism-based; conditions: in vivo, read-out: Vss/F; outline: as §1
Homo sapiens [7] = assay: Toxicity in healthy human assessed as occurrence of maculopapular rash at 25 mg, po administered as single dose coadministered with 100 mg of ritonavir; assay type: organism-based; conditions: in vivo
[8] = AUC (0 to infinity) in healthy human at 50 mg, po administered as single dose; assay type: ADME, organism-based; design: dose 50 mg, time infinity, route oral; conditions: plasma
Outline: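 Healthy male volunteers, six active plus two placebo per dose group, single oral dose in PEG solution with 200 ml water after overnight fast; breakfast 60 to 90 min post-dose. EDTA plasma sampled predose to 144 h. Assayed by validated LC-MS/MS after protein precipitation. Noncompartmental analysis, AUC by linear up/log down trapezoidal rule; Vss = CL/F·(MRTp.o. − 1/Ka).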

[9] = Tmax in healthy human at 25 mg, po administered as single dose; assay type: ADME, organism-based; conditions: in vivo
[10] = Renal clearance in healthy human at 50 mg, po administered as single dose by high-pressure liquid chromatography-tandem mass spectrometry/mass spectrometry method; assay type: ADME, organism-based, Kidney; conditions: in vivo, read-out: CL_renal (converted)
[11] = AUC (0 to last) in healthy human at 50 mg, po administered as single dose coadministered with 100 mg of ritonavir; assay type: ADME, organism-based; design: dose 50 mg, time 0 - last, route oral; conditions: plasma
Outline: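 Healthy male volunteers, fasted. Ritonavir 100 mg given 10 h before and again together with single oral BILR 355 in PEG solution. EDTA plasma sampled predose to 144 h. LC-MS/MS assay after protein precipitation. Noncompartmental analysis, AUC by linear up/log down trapezoidal rule; Vss = CL/F·(MRTp.o. − 1/Ka).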

[12] = Cmax in healthy human at 75 mg, po administered as single dose coadministered with 100 mg of ritonavir by high-pressure liquid chromatography-tandem mass spectrometry/mass spectrometry method; assay type: ADME, organism-based; design: dose 75 mg, route oral; conditions: in vivo; outline: as §1

MRT [2]: 24.8 h
MRT [3]: 14 h
MRT [4]: 17.4 h
Vd/F [5]: 97.6 L
Vd/F [6]: 105 L
AUC(0-inf) [8]: 419 ng·h/mL
Tmax [9]: 50 min
CL renal [10]: 9.15 mL/min
AUC(0-t) [11]: 6540 ng·h/mL
Cmax [12]: 812 ng/mL
Structure (SMILES): CCN1c2ncc(CCOc3cc[n+]([O-])c4ccccc34)cc2C(=O)N(C)c2cccnc21 [BILR 355]
Activity (Homo sapiens [1]): 0%
Activity (Homo sapiens [7]): 16.7%
